Test results: ChEMBL document CHEMBL2010794, “Discovery of nor-seco himbacine analogs as thrombin receptor antagonists” (Bioorg Med Chem Lett, 2012)
The source made the active and inactive calls. The calls are words filed in the database; no cut-off is given here.

Assays:
[1] = target: T1, Proteinase-activated receptor 1 (Homo sapiens, UniProt P25116); assay: Displacement of [3H]haTRAP from human PAR1 after 1 hr by TopCount scintillation counting
T1 sequence (P25116 whole entry): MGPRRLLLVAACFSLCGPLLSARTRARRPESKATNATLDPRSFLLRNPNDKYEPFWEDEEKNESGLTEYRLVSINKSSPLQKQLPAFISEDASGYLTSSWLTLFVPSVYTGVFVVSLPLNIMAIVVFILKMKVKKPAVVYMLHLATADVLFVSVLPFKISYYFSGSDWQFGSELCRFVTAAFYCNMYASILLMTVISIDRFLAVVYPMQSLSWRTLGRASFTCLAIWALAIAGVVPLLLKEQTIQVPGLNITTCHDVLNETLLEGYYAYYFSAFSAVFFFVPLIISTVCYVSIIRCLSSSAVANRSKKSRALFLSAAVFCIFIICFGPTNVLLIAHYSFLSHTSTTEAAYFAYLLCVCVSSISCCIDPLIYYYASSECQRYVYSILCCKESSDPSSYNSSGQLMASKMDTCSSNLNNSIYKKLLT
How it was run: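 PAR-1 receptors isolated from human platelets; competition binding against [³H]haTRAP radioligand; values expressed as IC₅₀ (nM).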

[2] = AUC (0 to 6 hrs) in rat at 10 mg/kg, po; type: ADME, organism-based; design: time < 6 hr, dose 10 mg/kg, route oral; conditions: plasma
How it was run: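 Rats given a single 10 mg/kg oral dose in 0.4% methylcellulose; plasma levels followed up to 6 h; AUC from 0 to 6 h reported in ng h/mL.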

[3] = system: Cynomolgus monkey; assay: Cmax in cynomolgus monkey plasma assessed as M+16 hydroxy metabolite at 3 mg/kg, po; type: ADME, organism-based, Macaca fascicularis; design: dose 3 mg/kg, route oral; conditions: in vivo
[4] = system: Cynomolgus monkey; assay: Ex-vivo inhibition of PAR1 in cynomolgus monkey assessed as inhibition of haTRAP-induced platelet aggregation at 1 mg/kg, po at 24 hrs by aggregometry; type: functional; conditions: Macaca fascicularis
How it was run: (§1)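 Cynomolgus monkeys dosed orally in 20% PEG-HPBCD (hydrochloride salt for the 7a-hydroxy series); blood sampled at various times up to 24 h; haTRAP added to whole blood at 1 µM to trigger aggregation, measured by aggregometer; result given as % reduction in haTRAP-induced aggregation at the stated dose and time.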

[5] = AUC (0 to 24 hrs) in cynomolgus monkey plasma at 3 mg/kg, po; type: ADME, organism-based, Macaca fascicularis; design: time < 24 hr, dose 3 mg/kg, route oral
[6] = system: Liver microsomes; assay: Prodrug activation in rat liver microsomes assessed as (3R,3aR,4S,5R,6S,7aS)-5-ethyl-4-((E)-2-(5-(3-fluorophenyl)pyridin-2-yl)vinyl)-7a-hydroxy-3,6-dimethylhexahydroisobenzofuran-1(3H)-one formation; design: species or system Microsome
[7] = system: Cynomolgus monkey; assay: AUC (0 to 24 hrs) in cynomolgus monkey plasma assessed as M+16 hydroxy metabolite at 3 mg/kg, po; type: ADME, organism-based, Macaca fascicularis; design: time < 24 hr, dose 3 mg/kg, route oral; conditions: in vivo
[8] = system: Cynomolgus monkey; assay: Ex-vivo inhibition of PAR1 in cynomolgus monkey assessed as inhibition of haTRAP-induced platelet aggregation at 3 mg/kg, po at 24 hrs by aggregometry; type: functional; conditions: Macaca fascicularis; how it was run: as §1
[9] = Cmax in cynomolgus monkey plasma at 3 mg/kg, po; type: ADME, organism-based, Macaca fascicularis; design: dose 3 mg/kg, route oral
[10] = AUC (0 to 24 hrs) in cynomolgus monkey plasma at 1 mg/kg, po; type: ADME, organism-based, Macaca fascicularis; design: time < 24 hr, dose 1 mg/kg, route oral
[11] = system: Cynomolgus monkey; assay: Ex-vivo inhibition of PAR1 in cynomolgus monkey assessed as inhibition of haTRAP-induced platelet aggregation at 1 mg/kg, po by aggregometry; type: functional, organism-based; design: dose 1 mg/kg; conditions: Macaca fascicularis; how it was run: as §1
[12] = AUC (0 to 24 hrs) in cynomolgus monkey at 1 mg/kg, po; type: ADME, organism-based, Macaca fascicularis; design: time < 24 hr, dose 1 mg/kg, route oral; conditions: plasma
[13] = system: Cynomolgus monkey; assay: Ex-vivo inhibition of PAR1 in cynomolgus monkey assessed as inhibition of haTRAP-induced platelet aggregation at 1 mg/kg, po up to 6 hrs by aggregometry; type: functional, organism-based; design: dose 1 mg/kg; conditions: Macaca fascicularis; how it was run: as §1
[14] = system: Cynomolgus monkey; assay: Ex-vivo inhibition of PAR1 in cynomolgus monkey assessed as inhibition of haTRAP-induced platelet aggregation at 3 mg/kg, po at 6 hrs by aggregometry; type: functional; conditions: Macaca fascicularis; how it was run: as §1

Work on `CC[C@H]1[C@H](/C=C/c2ccc(-c3ccsc3)cn2)[C@@H]2[C@@H](C)OC(=O)[C@]2(O)C[C@@H]1C` yielded an IC50 ([1]; read-out: IC50) of 4.6 nM and an AUC(0-t) at 6 h [2] of 397 ng·h/mL.
`CC[C@H]1[C@H](/C=C/c2ccc(-c3cccc(F)c3)cn2)[C@@H]2[C@@H](C)OC(=O)[C@@H]2C[C@@H]1C` showed a Cmax [3] of 98 ng/mL, an IC50 ([1]; read-out: IC50) of 15 nM and an inhibition in vivo at 1 mg/kg [4] of 69%. The AUC(0-t) at 6 h [2] was 230 ng·h/mL, the AUC(0-t) at 24 h [5] was 451 ng·h/mL and the Drug metabolism [6] was “Active”. It also gave an AUC [7] of 1400 ng·h/mL, an inhibition in vivo at 3 mg/kg [8] of 100% and a Cmax [9] of 62 ng/mL.
With `CC[C@H]1[C@H](/C=C/c2ccc(-c3cccc(C(F)(F)F)c3)cn2)[C@@H]2[C@@H](C)OC(=O)[C@@H]2C[C@@H]1C` the IC50 ([1]; read-out: IC50) was 24 nM.
For `CC[C@H]1[C@H](/C=C/c2ccc(-c3cccc(OC)c3)cn2)[C@@H]2[C@@H](C)OC(=O)[C@]2(O)C[C@@H]1C.Cl`, the AUC(0-t) at 24 h [10] was 1210 ng·h/mL.
For `CC[C@H]1[C@H](/C=C/c2ccc(-c3cccc(OC)c3)cn2)[C@@H]2[C@@H](C)OC(=O)[C@]2(O)C[C@@H]1C`, the inhibition [11] was “inactive”.
For `CC[C@H]1[C@H](/C=C/c2ccc(-c3cccc(F)c3)cn2)[C@@H]2[C@@H](C)OC(=O)[C@]2(O)C[C@@H]1C`, the IC50 ([1]; read-out: IC50) was 27 nM, the AUC(0-t) at 6 h [2] was 1140 ng·h/mL and the AUC(0-t) at 24 h [12] was 4280 ng·h/mL. For the same molecule, the inhibition [13] was “Active” and the inhibition in vivo at 3 mg/kg [8] was 100%.
For `CC[C@H]1[C@H](/C=C/c2ccc(N3CCCC3)cn2)[C@@H]2[C@@H](C)OC(=O)[C@]2(O)C[C@@H]1C`, the inhibition in vivo at 3 mg/kg [14] was 100%.
With `CC[C@H]1[C@H](/C=C/c2ccc(-c3ccccc3C)cn2)[C@@H]2[C@@H](C)OC(=O)[C@@H]2C[C@@H]1C` the IC50 ([1]; read-out: IC50) was 20 nM.
With `CC[C@H]1[C@H](/C=C/c2ccc(-c3cccc(Cl)c3Cl)cn2)[C@@H]2[C@@H](C)OC(=O)[C@@H]2C[C@@H]1C` the IC50 ([1]; read-out: IC50) was 13 nM, the AUC(0-t) at 6 h [2] was 1150 ng·h/mL and the AUC(0-t) at 24 h [5] was 573 ng·h/mL. It also gave an AUC [7] of 813 ng·h/mL and an inhibition in vivo at 3 mg/kg [8] of 95%.
`CC[C@H]1[C@H](/C=C/c2ccc(-c3cccnc3)cn2)[C@@H]2[C@@H](C)OC(=O)[C@]2(O)C[C@@H]1C` gave an inhibition in vivo at 3 mg/kg [8] of 45%.
`CC[C@H]1[C@H](/C=C/c2ccc(-c3cccc(C#N)c3)cn2)[C@@H]2[C@@H](C)OC(=O)[C@@H]2C[C@@H]1C` showed an IC50 ([1]; read-out: IC50) of 21 nM.
Molecule `CC[C@H]1[C@H](/C=C/c2ccc(-c3ccccc3C)cn2)[C@@H]2[C@@H](C)OC(=O)[C@]2(O)C[C@@H]1C` has an IC50 ([1]; read-out: IC50) of 33 nM and an AUC(0-t) at 6 h [2] of 3160 ng·h/mL.
With `CC[C@H]1[C@H](/C=C/c2ccc(-c3ccc(C#N)cc3)cn2)[C@@H]2[C@@H](C)OC(=O)[C@]2(O)C[C@@H]1C` the IC50 [1] was “Not Active”.
`CC[C@H]1[C@H](/C=C/c2ccc(-c3cccc(C#N)c3)cn2)[C@@H]2[C@@H](C)OC(=O)[C@]2(O)C[C@@H]1C.Cl` gave an inhibition in vivo at 1 mg/kg [4] of 60% and an AUC(0-t) at 24 h [10] of 6280 ng·h/mL.
Molecule `CC[C@H]1[C@H](/C=C/c2ccc(-c3cccc(C)c3)cn2)[C@@H]2[C@@H](C)OC(=O)[C@@H]2C[C@@H]1C` has an IC50 ([1]; read-out: IC50) of 45 nM.
Work on `CC[C@H]1[C@H](/C=C/c2ccc(-c3cccc(C#N)c3)cn2)[C@@H]2[C@@H](C)OC(=O)[C@]2(O)C[C@@H]1C` yielded an IC50 ([1]; read-out: IC50) of 20 nM and an AUC(0-t) at 6 h [2] of 1080 ng·h/mL.
Work on `CC[C@H]1[C@H](/C=C/c2ccc(-c3ccsc3)cn2)[C@@H]2[C@@H](C)OC(=O)[C@]2(O)C[C@@H]1C.Cl` yielded an AUC(0-t) at 24 h [5] of 4740 ng·h/mL and an inhibition in vivo at 3 mg/kg [8] of 90%.
In the case of `CC[C@H]1[C@H](/C=C/c2ccc(-c3ccccc3OC)cn2)[C@@H]2[C@@H](C)OC(=O)[C@]2(O)C[C@@H]1C`, the IC50 ([1]; read-out: IC50) is reported as 8.1 nM and the AUC(0-t) at 6 h [2] is reported as 168 ng·h/mL.
